# The list is a sample of the results.
# PGC1a Ac signal = raises PGC1a acetylation signal in U2OS cells; U2OS PGC1a acetylation AlphaScreen, overnight; activation, % at 15.6 µM; hit rate 0.21% among 350,000;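 active = every replicate reaching activation of at least 50%, whatever the mean replicate activation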;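 note: hits raise the AlphaScreen acetylation signal above neutral controls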
#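 Test system: U2OS cells expressing flag-PGC1a plus GCN5; Amount: 7000 U2OS cells per well; Compound: single test concentration per compound; Incubation: compound overnight at 37 °C, each detection step 1 h RT; Signal: AlphaScreen lysate read.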
# * = called active by the depositor.
SMILES,PGC1a Ac signal
C[C@@H]1CN([C@H](C)CO)C(=O)CCCn2cc(nn2)CO[C@@H]1CN(C)C(=O)Nc1cccc2ccccc12,-50.5
Cc1ccccc1NCC(=O)N/N=C/C(Br)=C/c1ccccc1,150.3*
Cc1ccc(O)c(C(=O)c2cnc3c(c2)CN(CCC(C)C)C(=O)N3)c1,69.8*
O=C(NC[C@@H]1N[C@@H](CO)[C@H]1c1ccc(C2=CCCCC2)cc1)c1ccc(F)cc1,65.5*
CN(C)C(=O)C[C@@H]1C=C[C@@H](NS(=O)(=O)c2ccccc2)[C@@H](CO)O1,-53.6
COc1cc(C2Nc3cccc4cccc(c34)N2)ccc1OC(C)=O,-56.2
CCCc1ccc(C(O)c2ncc(-c3cccc(F)c3)[nH]2)cc1 (configuration not stated),-42.6
O=C(N[C@@H]1CC[C@@H](CCNS(=O)(=O)c2ccccc2Cl)O[C@@H]1CO)c1ccc(F)cc1,-48.0
CCCc1cc(=O)oc2cc(C)cc(O)c12,-42.9
O=C(Cc1cccnc1)N1CC(=O)N2[C@H](CO)[C@@H](c3ccc(C#CC4CCCCC4)cc3)[C@H]2C1,-50.5
Cc1nn(C)c(C)c1N1C(=O)c2cccc3c(Br)ccc(c23)C1=O,-78.1
O=C(O)CCC(NC(=S)Nc1ccccc1)C(=O)O (configuration not stated),-73.1
Cc1ccc(NC(=O)c2ccccc2)cc1-n1cnnn1,-40.3
O=C(CC(C(=O)O)c1c[nH]c2ccccc12)c1ccccc1 (configuration not stated),-81.2
CC(=O)Nc1cccc(-c2ccnc3c2CC(C)(C(=O)Nc2ccc(C(C)C)cc2)O3)c1 (configuration not stated),69.6*
O=C(NC(Nc1cc(C(F)(F)F)ccc1Cl)C(=O)c1ccccc1)c1ccccc1 (configuration not stated),99.8*
O=C(Nc1c(F)cccc1F)c1ccc(-n2cncn2)nc1,53.5*
CCc1ccc(S(=O)(=O)/N=C2\C=C(Nc3ccc(O)cc3)C(=O)c3ccccc32)cc1,-63.4
O=C(/C=C/c1ccccc1)CC(O)(c1ccccc1)C(F)(F)F (configuration not stated),-41.5
C#CCN(C[C@@H]1[C@@H](OC(=O)NCCCCCC)[C@@H](OC(=O)NCCCCCC)Cn2c(=O)ccc(=O)n21)S(=O)(=O)c1ccc(C)cc1,-92.0
Cc1ccccc1S(=O)(=O)N[C@H]1CC[C@H](CCn2cc(Cc3ccccc3)nn2)O[C@@H]1CO,-60.9
Cc1noc(C)c1NC(=O)N(C)C[C@H]1Oc2c(NC(=O)c3nc4ccccc4s3)cccc2C(=O)N([C@H](C)CO)C[C@H]1C,-53.5
COC(c1ccccc1)c1nnc(CCC(=O)N(C)C(C2CC2)C2CC2)o1 (configuration not stated),-42.4
O=C/C=C/c1ccc(-c2ccccc2)cc1,73.8*
O=C(Cc1cccs1)N/N=C/C(Br)=C/c1ccccc1,80.9*
SMILES,PGC1a Ac signal
O=C(CN1C(=O)C2CC=CCC2C1=O)Nc1nccs1 (configuration not stated),-50.1
CSC1SCC2C(=O)N(C)C(C(C)C)C(=O)OCC(NC(=O)c3cnc4ccccc4n3)C(=O)NC(C)C(=O)N(C)C1C(=O)N(C)C(C(C)C)C(=O)OCC(NC(=O)c1cnc3ccccc3n1)C(=O)NC(C)C(=O)N2C (configuration not stated),-39.2
NS(=O)(=O)c1ccc(-c2ccc(/C=C3\C(=O)Nc4cc(Cl)ccc43)o2)cc1,-48.6
CCN1/C(=C/c2ccc3cccc(C)c3[n+]2CC)Sc2ccccc21,184.9*
Cc1[nH]c2ccccc2c1/C=N/Nc1nc2ccccc2[nH]1,79.5*
O=C(c1cccc(Cl)c1)N1CCN(c2ccc(N3CCOCC3)nn2)CC1,-46.1
COC(=O)C1=NN(C(=O)c2ccccc2)C(O)(c2ccc([N+](=O)[O-])cc2)C1 (configuration not stated),115.4*
CC(=O)Nc1cc(C(=O)OCc2cccc([N+](=O)[O-])c2)ccc1C,-48.7
C[C@H]1CN([C@@H](C)CO)C(=O)Cc2cc(NC(=O)Nc3ccccc3)ccc2O[C@@H]1CN(C)Cc1ccccc1,-50.0
O=C(Nc1nc(-c2ccccn2)cs1)c1ccccc1-n1cnnn1,-43.0
Cc1ccc(C)n1-c1ccc(-c2nnco2)cc1,-52.4
CC1CN(c2oc(-c3cccs3)nc2C#N)CC(C)O1 (configuration not stated),-48.6
COc1cccc2c1C(=O)c1c(O)c3c(c(O)c1C2=O)CC(O)(C(C)=O)CC3OC1CC(N(C)C)C(O)C(C)O1 (configuration not stated),-39.7
COc1cc(/C=C2\SC(=O)NC2=O)ccc1Oc1ccc([N+](=O)[O-])cn1,-42.2
C=CCNC(=O)c1ccc(CN2CCC(Cc3ccccc3)CC2)cc1,-47.6
COc1ccc(-c2cc(-c3ccccc3)c(C#N)c(S(C)=O)n2)cc1 (configuration not stated),-85.0
CSCC(=O)N1CCCC(CO)(Cc2ccccc2C)C1 (configuration not stated),-109.0
C#CC(=O)N(c1ccc(OC)c(OC)c1)C(C(=O)NC1CCCC1)c1cccs1 (configuration not stated),-102.7
Cc1ccccc1OCC(=O)OCC(=O)NCc1ccc2c(c1)OCO2,68.2*
CCOC(=O)C1=C(C)N=C2SC(C(=O)OC)=CC(=O)N2C1c1cccc(OC)c1 (configuration not stated),-51.5
O=C(N/N=C/c1ccc(O)c2ncccc12)c1cccc(Br)c1,-66.8
O=C(c1cc(C2CC2)on1)N1CCCC(N2CCN(c3cccc(C(F)(F)F)c3)CC2)C1 (configuration not stated),-43.4
COC(=O)Cn1ccc(-c2ccc(Cl)cc2)c(C#N)c1=O,-49.4
Oc1ccccc1/C=N/Nc1nc2ccccc2o1,-41.2
O=C1CCCc2ccccc2N1Cc1ccc(Cl)cc1Cl,-56.0
SMILES,PGC1a Ac signal
Cn1c(O)c(C(C#N)=C2N=c3ccccc3=N2)c2ccccc21,71.7*
O=CNCCc1nc2ccccc2n1CCc1ccccc1,-52.9
N#CC1=C(N)Oc2n[nH]c(-c3ccccc3)c2C1c1ccncc1 (configuration not stated),55.4*
CCOC(=O)C1=C[C@@H](C(C)(C)C)N(S(=O)(=O)c2ccc(C)cc2)[C@H]1c1cccc2ccccc12,100.0*
CCOC(=O)C1(CC2CCCCO2)CCN(C(=O)Nc2ccc(SC)cc2)CC1 (configuration not stated),-55.7
CCOC(=O)c1c(NC(=O)/C=C/C(=O)O)sc(C)c1-c1ccc(C(C)(C)C)cc1,-46.9
OC[C@H]1[C@H](c2ccc(C#CC3CCCC3)cc2)[C@@H]2CN(CCC(F)(F)F)CCCCN12,64.8*
COc1cccc2sc(Nc3nc(-c4ccccn4)cs3)nc12,60.1*
COc1ccc(N=C2S/C(=C\c3ccc(N4CCOCC4)o3)C(=O)N2CCc2c[nH]c3ccccc23)cc1,-62.1
CCC(=O)NC1(Cc2ccc(O)cc2)CCCCC1,-43.9
CCOC(=O)C1CN(S(=O)(=O)c2ccc(C)cc2)c2cc(S(=O)(=O)CC)ccc2O1 (configuration not stated),53.6*
O=C(Nc1ccc(F)cc1F)N1CCCN(c2ccc([N+](=O)[O-])cn2)CC1,94.1*
CC(=O)N(c1ccccc1)c1nnc(-c2cnc(C)cn2)s1,-58.0
O=C1/C(=C/c2ccncc2)CCC/C1=C\c1ccncc1,-77.8
CCN(CC)CCOc1ccc(/C(=C(/Cl)c2ccccc2)c2ccccc2)cc1,98.7*
CCCCOP(=O)(c1ccc(N(C)C)cc1)C(O)c1ccc(OC)cc1 (configuration not stated),-82.0
CC(=O)N1/C(=C/c2ccc(N(C)C)cc2)C(=O)c2ccccc21,74.7*
C[C@@H]1CN([C@H](C)CO)C(=O)c2cc(C#Cc3cccc(F)c3)cnc2O[C@H]1CN(C)CC1CCCC1,58.1*

# Bioassay records (PubChem BioAssay)
